Measurements published in ChEMBL document CHEMBL3297739 (J Med Chem, 2014).

Key:
[1] = biological target: T1, Farnesyl pyrophosphate synthase (Homo sapiens, UniProt P14324); assay: Allosteric inhibition of human recombinant FPPS using GPP and [3H]IPP as substrate incubated with enzyme for 10 mins prior to substrate addition by liquid scintillation counting analysis
T1 sequence (P14324 whole entry): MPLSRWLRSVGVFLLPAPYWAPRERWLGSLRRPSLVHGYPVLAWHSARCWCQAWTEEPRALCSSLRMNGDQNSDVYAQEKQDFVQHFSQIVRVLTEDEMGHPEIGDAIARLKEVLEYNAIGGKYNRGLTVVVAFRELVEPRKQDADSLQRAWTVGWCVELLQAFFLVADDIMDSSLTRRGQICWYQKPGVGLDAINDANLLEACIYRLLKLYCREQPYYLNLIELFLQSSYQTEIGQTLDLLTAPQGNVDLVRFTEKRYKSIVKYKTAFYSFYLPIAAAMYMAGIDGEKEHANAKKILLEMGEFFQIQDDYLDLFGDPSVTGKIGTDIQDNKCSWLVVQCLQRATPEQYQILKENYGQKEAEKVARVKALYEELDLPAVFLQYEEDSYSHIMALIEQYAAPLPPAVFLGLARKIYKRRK

[2] = biological target: T2, Farnesyl pyrophosphate synthase (Homo sapiens) (UniProt P14324); assay: Allosteric inhibition of human recombinant FPPS using GPP and [3H]IPP as substrate at 20 uM incubated with enzyme for 10 mins prior to substrate addition by liquid scintillation counting analysis
T2 sequence (whole entry): T1 sequence (P14324 whole entry)

[3] = Cytotoxicity against human SH-SY5Y cells assessed as LDH release after 48 hrs (reference value: 0%); type: cell-based
In short: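 SH-SY5Y neuroblastoma cells were grown in serum for 5 days, then exposed to inhibitor (1–500 nM range). LDH activity in the medium was measured with a commercial kit. Values are % activity relative to untreated cells, which were set to 0%.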

[4] = Dissociation constant, pKa of P(O)O-OH group of compound; type: physicochemical
[5] = biological target: T1, Farnesyl pyrophosphate synthase; assay: Binding affinity to human FPPS by […] in absence of Mg2+ ions
In short: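 ITC at 30 °C. One 1 μL ligand injection was followed by 18 injections of 2 μL. Heats of dilution from control titrations were subtracted.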

SMILES	IC50 [1]	Activity [3]	other results
O=P(O)(O)C(Cc1cccnc1)P(=O)(O)O	0.033 µM	–	–
O=P(O)(O)C(O)(Cc1cccnc1)P(=O)(O)O [RISEDRONIC ACID]	–	60%	–
Cc1ccc(-c2cc3c(CCP(=O)(O)O)ncnc3s2)cc1	26 µM	–	pKa [4]: 7.7
O=C(O)Cn1c(C(=O)O)cc2ccc3ccccc3c21	–	3%	–
O=P(O)(O)CCc1cccnc1	> 800 µM	–	–
O=P(O)(O)C(Nc1cncc(-c2ccc(OC3CC3)cc2)c1)P(=O)(O)O	–	0%	–
O.O=P(O)(O)C(O)(Cn1ccnc1)P(=O)(O)O [ZOLEDRONIC ACID]	–	60%	–
Cc1ccc(-c2cc3c(NCP(=O)(O)O)ncnc3s2)cc1	–	–	pKa [4]: 6.8; Kd [5]: 9.2 µM
O=P(O)(O)C(Nc1ncnc2sc(-c3ccc(OC4CC4)cc3)cc12)P(=O)(O)O	–	-1%	–
Cc1ccc(-c2cc3c(NC(P(=O)(O)O)P(=O)(O)O)ncnc3s2)cc1	–	–	Kd [5]: 56 µM

Now from value to compound, other results behind:

IC50 [1]	SMILES	Activity [3]	other results
> 20 µM	Cc1ccc(-c2cc3c(NCC(=O)O)ncnc3s2)cc1	–	inhibition [2]: 27%
3.3 µM	Cc1ccc(-c2cc3c(NCP(=O)(O)O)ncnc3s2)cc1Cl	–	–
1.2 µM	Cc1ccc(-c2cc3c(NC(c4ccccc4)P(=O)(O)O)ncnc3s2)cc1Cl (centres undefined)	-7%	–
> 20 µM	Cc1ccc(-c2cc3c(NCCP(=O)(O)O)ncnc3s2)cc1	–	inhibition [2]: 40%
